According to ChEMBL document CHEMBL1147391, “Isolation of echinocystic acid-3-O-sulfate, a new triterpene, from Tetrapleura tetraptera, and evaluation of the mutagenic potential of molluscicidal extracts and isolates” (J Nat Prod, 1993):
The source made the active and inactive calls. No cut-off for these calls is given here.

Tests used:
Salmonella typhimurium [1] = test: Bactericidal activity against Salmonella Typhimurium […] assessed as survival at 5 mg/ml after 48 to 60 hrs in absence of rat S9 liver homogenate relative to control; type: functional, organism-based; conditions: Salmonella enterica subsp. enterica serovar Typhimurium
Summary of the method: (§1)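 TM677 (pKM101) exposed to test substance in DMSO with or without S-9 from livers of Aroclor 1254-pretreated rats, 2 h at 37°, quenched with PBS, centrifuged, diluted and plated in triplicate without 8-azaguanine. Colonies scored after 48–60 h at 37°. Survival is expressed relative to a DMSO-only control after correction for dilution.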

Biomphalaria glabrata [2] = test: Molluscicidal activity against Biomphalaria glabrata assessed as mortality at 1.25 ppm after 24 hrs; type: functional
Summary of the method: (§2)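 Lab-bred B. glabrata (about 12 mm shell diameter), five snails per test, tested in duplicate at 21–22°. Samples dissolved in MeOH and diluted in dechlorinated tap water, final MeOH ≤1% v/v. Snails immersed 24 h, rinsed, then held 24 h in clean water. Death means no heartbeat under a dissecting microscope. Negative control was 1% MeOH.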

Salmonella typhimurium [3] = test: Forward mutagenic activity in Salmonella Typhimurium […] assessed as mutant fraction at 0.625 mg/ml after 2 hrs in presence of rat S9 liver homogenate; type: toxicity, organism-based; conditions: salmonella enterica subsp. enterica serovar typhimurium
Summary of the method: (§3)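 Forward mutation assay in S. typhimurium TM677 carrying pKM101, with or without Aroclor 1254-induced rat liver S-9 (9000×g). Substance in DMSO incubated with bacteria 2 h at 37°, quenched with PBS and plated in triplicate with and without 8-azaguanine, then grown 48–60 h at 37°. Mutant fraction is the mean 8-azaguanine-resistant colony count over the mean count without 8-azaguanine, corrected for dilution.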

Salmonella typhimurium [4] = test: Forward mutagenic activity in Salmonella Typhimurium […] assessed as mutant fraction at 2.5 mg/ml after 2 hrs in presence of rat S9 liver homogenate; type: toxicity, organism-based; conditions: salmonella enterica subsp. enterica serovar typhimurium; summary of the method: as §3
Salmonella typhimurium [5] = test: Forward mutagenic activity in Salmonella Typhimurium […] assessed as mutant fraction at 0.3125 mg/ml after 2 hrs in absence of rat S9 liver homogenate; type: toxicity, organism-based; conditions: salmonella enterica subsp. enterica serovar typhimurium; summary of the method: as §3
Salmonella typhimurium [6] = test: Forward mutagenic activity in Salmonella Typhimurium […] assessed as mutant fraction at 0.625 mg/ml after 2 hrs in absence of rat S9 liver homogenate; type: toxicity, organism-based; conditions: salmonella enterica subsp. enterica serovar typhimurium; summary of the method: as §3
Salmonella typhimurium [7] = test: Bactericidal activity against Salmonella Typhimurium […] assessed as survival at 0.625 mg/ml after 48 to 60 hrs in presence of rat S9 liver homogenate relative to control; type: functional, organism-based; conditions: Salmonella enterica subsp. enterica serovar Typhimurium, Liver S9 fraction; summary of the method: as §1
Salmonella typhimurium [8] = test: Bactericidal activity against Salmonella Typhimurium […] assessed as survival at 1.25 mg/ml after 48 to 60 hrs in absence of rat S9 liver homogenate relative to control; type: functional, organism-based; conditions: Salmonella enterica subsp. enterica serovar Typhimurium; summary of the method: as §1
Salmonella typhimurium [9] = test: Bactericidal activity against Salmonella Typhimurium […] assessed as survival at 5 mg/ml after 48 to 60 hrs in presence of rat S9 liver homogenate relative to control; type: functional, organism-based; conditions: Salmonella enterica subsp. enterica serovar Typhimurium, Liver S9 fraction; summary of the method: as §1
Salmonella typhimurium [10] = test: Bactericidal activity against Salmonella Typhimurium […] assessed as survival at 0.625 mg/ml after 48 to 60 hrs in absence of rat S9 liver homogenate relative to control; type: functional, organism-based; conditions: Salmonella enterica subsp. enterica serovar Typhimurium; summary of the method: as §1
Salmonella typhimurium [11] = test: Forward mutagenic activity in Salmonella Typhimurium […] assessed as mutant fraction at 5 mg/ml after 2 hrs in absence of rat S9 liver homogenate; type: toxicity, organism-based; conditions: salmonella enterica subsp. enterica serovar typhimurium; summary of the method: as §3
Salmonella typhimurium [12] = test: Bactericidal activity against Salmonella Typhimurium […] assessed as survival at 0.3125 mg/ml after 48 to 60 hrs in absence of rat S9 liver homogenate relative to control; type: functional, organism-based; conditions: Salmonella enterica subsp. enterica serovar Typhimurium; summary of the method: as §1
Salmonella typhimurium [13] = test: Bactericidal activity against Salmonella Typhimurium […] assessed as survival at 0.3125 mg/ml after 48 to 60 hrs in presence of rat S9 liver homogenate relative to control; type: functional, organism-based; conditions: Salmonella enterica subsp. enterica serovar Typhimurium, Liver S9 fraction; summary of the method: as §1
Salmonella typhimurium [14] = test: Forward mutagenic activity in Salmonella Typhimurium […] assessed as mutant fraction at 1.25 mg/ml after 2 hrs in presence of rat S9 liver homogenate; type: toxicity, organism-based; conditions: salmonella enterica subsp. enterica serovar typhimurium; summary of the method: as §3
Salmonella typhimurium [15] = test: Forward mutagenic activity in Salmonella Typhimurium […] assessed as mutant fraction at 0.3125 mg/ml after 2 hrs in presence of rat S9 liver homogenate; type: toxicity, organism-based; conditions: salmonella enterica subsp. enterica serovar typhimurium; summary of the method: as §3
Salmonella typhimurium [16] = test: Bactericidal activity against Salmonella Typhimurium […] assessed as survival at 1.25 mg/ml after 48 to 60 hrs in presence of rat S9 liver homogenate relative to control; type: functional, organism-based; conditions: Salmonella enterica subsp. enterica serovar Typhimurium, Liver S9 fraction; summary of the method: as §1
Salmonella typhimurium [17] = test: Bactericidal activity against Salmonella Typhimurium […] assessed as survival at 2.5 mg/ml after 48 to 60 hrs in presence of rat S9 liver homogenate relative to control; type: functional, organism-based; conditions: Salmonella enterica subsp. enterica serovar Typhimurium, Liver S9 fraction; summary of the method: as §1
Salmonella typhimurium [18] = test: Forward mutagenic activity in Salmonella Typhimurium […] assessed as mutant fraction at 2.5 mg/ml after 2 hrs in absence of rat S9 liver homogenate; type: toxicity, organism-based; conditions: salmonella enterica subsp. enterica serovar typhimurium; summary of the method: as §3
Salmonella typhimurium [19] = test: Forward mutagenic activity in Salmonella Typhimurium […] assessed as mutant fraction at 5 mg/ml after 2 hrs in presence of rat S9 liver homogenate; type: toxicity, organism-based; conditions: salmonella enterica subsp. enterica serovar typhimurium; summary of the method: as §3
Salmonella typhimurium [20] = test: Forward mutagenic activity in Salmonella Typhimurium […] assessed as mutant fraction at 1.25 mg/ml after 2 hrs in absence of rat S9 liver homogenate; type: toxicity, organism-based; conditions: salmonella enterica subsp. enterica serovar typhimurium; summary of the method: as §3
Salmonella typhimurium [21] = test: Bactericidal activity against Salmonella Typhimurium […] assessed as survival at 2.5 mg/ml after 48 to 60 hrs in absence of rat S9 liver homogenate relative to control; type: functional, organism-based; conditions: Salmonella enterica subsp. enterica serovar Typhimurium; summary of the method: as §1
Biomphalaria glabrata [22] = test: Molluscicidal activity against Biomphalaria glabrata assessed as mortality at 15 ppm after 24 hrs; type: functional; summary of the method: as §2
Biomphalaria glabrata [23] = test: Molluscicidal activity against Biomphalaria glabrata assessed as mortality at 20 ppm after 24 hrs; type: functional; summary of the method: as §2
Salmonella typhimurium [24] = test: Bactericidal activity against Salmonella Typhimurium […] assessed as survival at 0.5 mg/ml after 48 to 60 hrs in presence of rat S9 liver homogenate; type: functional, organism-based; conditions: Salmonella enterica subsp. enterica serovar Typhimurium, Liver S9 fraction
Summary of the method: (§4)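 TM677 (pKM101) forward mutation assay run with a 9000×g liver supernatant (S-9) from Aroclor 1254-pretreated rats. Test substance was added in DMSO and incubated 2 h at 37°, then quenched with PBS. Cells were pelleted, diluted and plated in triplicate without 8-azaguanine, and colonies counted after 48–60 h at 37°. Survival was dilution-corrected and taken relative to a DMSO solvent control.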

Salmonella typhimurium [25] = test: Bactericidal activity against Salmonella Typhimurium […] assessed as survival at 0.58 mg/ml after 48 to 60 hrs in absence of rat S9 liver homogenate; type: functional, organism-based; conditions: Salmonella enterica subsp. enterica serovar Typhimurium
Summary of the method: (§5)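 Forward mutation assay in S. typhimurium TM677 carrying plasmid pKM101, without S-9. Bacteria were mixed with MEM, test substance added in DMSO, and incubated 2 h at 37°. The mix was quenched with PBS, pelleted, diluted and plated in triplicate without 8-azaguanine. Colonies were counted after 48–60 h at 37°. Survival was dilution-corrected and taken relative to a DMSO-only control.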

Salmonella typhimurium [26] = test: Bactericidal activity against Salmonella Typhimurium […] assessed as survival at 5.8 mg/ml after 48 to 60 hrs in absence of rat S9 liver homogenate; type: functional, organism-based; conditions: Salmonella enterica subsp. enterica serovar Typhimurium; summary of the method: as §5
Salmonella typhimurium [27] = test: Bactericidal activity against Salmonella Typhimurium […] assessed as survival at 50 mg/ml after 48 to 60 hrs in presence of rat S9 liver homogenate; type: functional, organism-based; conditions: Salmonella enterica subsp. enterica serovar Typhimurium, Liver S9 fraction; summary of the method: as §4
Salmonella typhimurium [28] = test: Bactericidal activity against Salmonella Typhimurium […] assessed as survival at 0.058 mg/ml after 48 to 60 hrs in absence of rat S9 liver homogenate; type: functional, organism-based; conditions: Salmonella enterica subsp. enterica serovar Typhimurium; summary of the method: as §5

| SMILES | Activity (Salmonella typhimurium [1]) | Activity (Salmonella typhimurium [3]) | Activity (Salmonella typhimurium [4]) | Activity (Salmonella typhimurium [5]) | Activity (Salmonella typhimurium [6]) | Activity (Salmonella typhimurium [7]) | Activity (Salmonella typhimurium [8]) | Activity (Salmonella typhimurium [9]) | Activity (Salmonella typhimurium [10]) | Activity (Salmonella typhimurium [11]) | Activity (Salmonella typhimurium [12]) | Activity (Salmonella typhimurium [13]) | Activity (Salmonella typhimurium [14]) | Activity (Salmonella typhimurium [15]) | Activity (Salmonella typhimurium [16]) | Activity (Salmonella typhimurium [17]) | Activity (Salmonella typhimurium [18]) | Activity (Salmonella typhimurium [19]) | Activity (Salmonella typhimurium [20]) | Activity (Salmonella typhimurium [21]) | other results |
| --- | --- | --- | --- | --- | --- | --- | --- | --- | --- | --- | --- | --- | --- | --- | --- | --- | --- | --- | --- | --- | --- |
| CC(=O)N[C@H]1[C@H](O[C@H]2CC[C@]3(C)[C@H]4CC=C5[C@H]6CC(C)(C)CC[C@]6(C(=O)O)CC[C@@]5(C)[C@]4(C)CC[C@H]3C2(C)C)O[C@H](CO)[C@@H](O)[C@@H]1O [ARIDANIN] | 100% | 2.9 | 2.8 | 4.5 | 5.6 | 100% | 100% | 100% | 98% | 4.2 | 89% | 100% | 3.2 | 2.5 | 100% | 100% | 3.3 | 4 | 4.1 | 100% | Activity (Biomphalaria glabrata [2]): 100% |
| CC(=O)N[C@H]1[C@H](O[C@H]2CC[C@]3(C)[C@H]4CC=C5[C@H]6CC(C)(C)CC[C@]6(C(=O)O)[C@H](O)C[C@@]5(C)[C@]4(C)CC[C@H]3C2(C)C)O[C@H](CO)[C@@H](O)[C@@H]1O | 100% | 3.1 | 2.9 | 4.9 | 5.4 | 100% | 100% | 100% | 100% | 4.7 | 100% | 100% | 2.6 | 3.2 | 200% | 100% | 4.7 | 4.6 | 5.4 | 100% | Activity (Biomphalaria glabrata [22]): 100% |
| CC(=O)N[C@H]1[C@H](O[C@H]2CC[C@]3(C)[C@H]4CC=C5[C@H]6CC(C)(C)CC[C@]6(C(=O)O)CC[C@@]5(C)[C@]4(C)CC[C@H]3C2(C)C)O[C@H](CO[C@@H]2O[C@H](CO)[C@@H](O)[C@H](O)[C@H]2O)[C@@H](O)[C@@H]1O | 100% | – | – | 4.1 | 4.2 | – | 100% | – | 100% | 5 | 100% | – | – | – | – | – | 3.1 | – | 4 | 100% | Activity (Biomphalaria glabrata [23]): 100% |
| CC1(C)CC[C@]2(C(=O)O)[C@H](O)C[C@]3(C)C(=CC[C@@H]4[C@@]5(C)CC[C@H](OS(=O)(=O)O)C(C)(C)[C@@H]5CC[C@]43C)[C@H]2C1 | – | – | – | – | – | – | – | inactive | – | – | – | – | – | – | – | – | – | – | – | – | Activity (Salmonella typhimurium [24]): inactive; Activity (Salmonella typhimurium [25]): inactive; Activity (Salmonella typhimurium [26]): inactive; Activity (Salmonella typhimurium [27]): inactive; Activity (Salmonella typhimurium [28]): inactive; Activity (Biomphalaria glabrata [23]): Non-toxic |
